# An excerpt weighted towards active compounds, which were near 4.1% of everything screened.
# hERG protect = shields human hERG channel from block by proarrhythmic agents; Q12809; CHO-hERG, FluxOR thallium flux, dofetilide IC70 present; activation (rescue from dofetilide block), less the hit threshold, % at 10 µM; 310,000 tested, 0.51% active;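 active = activation above the mean of controls blocked by dofetilide plus 5 SD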;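 note: thallium influx through hERG after potassium depolarization seen as dye fluorescence rise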
# Target sequence (Q12809 whole entry, looked up): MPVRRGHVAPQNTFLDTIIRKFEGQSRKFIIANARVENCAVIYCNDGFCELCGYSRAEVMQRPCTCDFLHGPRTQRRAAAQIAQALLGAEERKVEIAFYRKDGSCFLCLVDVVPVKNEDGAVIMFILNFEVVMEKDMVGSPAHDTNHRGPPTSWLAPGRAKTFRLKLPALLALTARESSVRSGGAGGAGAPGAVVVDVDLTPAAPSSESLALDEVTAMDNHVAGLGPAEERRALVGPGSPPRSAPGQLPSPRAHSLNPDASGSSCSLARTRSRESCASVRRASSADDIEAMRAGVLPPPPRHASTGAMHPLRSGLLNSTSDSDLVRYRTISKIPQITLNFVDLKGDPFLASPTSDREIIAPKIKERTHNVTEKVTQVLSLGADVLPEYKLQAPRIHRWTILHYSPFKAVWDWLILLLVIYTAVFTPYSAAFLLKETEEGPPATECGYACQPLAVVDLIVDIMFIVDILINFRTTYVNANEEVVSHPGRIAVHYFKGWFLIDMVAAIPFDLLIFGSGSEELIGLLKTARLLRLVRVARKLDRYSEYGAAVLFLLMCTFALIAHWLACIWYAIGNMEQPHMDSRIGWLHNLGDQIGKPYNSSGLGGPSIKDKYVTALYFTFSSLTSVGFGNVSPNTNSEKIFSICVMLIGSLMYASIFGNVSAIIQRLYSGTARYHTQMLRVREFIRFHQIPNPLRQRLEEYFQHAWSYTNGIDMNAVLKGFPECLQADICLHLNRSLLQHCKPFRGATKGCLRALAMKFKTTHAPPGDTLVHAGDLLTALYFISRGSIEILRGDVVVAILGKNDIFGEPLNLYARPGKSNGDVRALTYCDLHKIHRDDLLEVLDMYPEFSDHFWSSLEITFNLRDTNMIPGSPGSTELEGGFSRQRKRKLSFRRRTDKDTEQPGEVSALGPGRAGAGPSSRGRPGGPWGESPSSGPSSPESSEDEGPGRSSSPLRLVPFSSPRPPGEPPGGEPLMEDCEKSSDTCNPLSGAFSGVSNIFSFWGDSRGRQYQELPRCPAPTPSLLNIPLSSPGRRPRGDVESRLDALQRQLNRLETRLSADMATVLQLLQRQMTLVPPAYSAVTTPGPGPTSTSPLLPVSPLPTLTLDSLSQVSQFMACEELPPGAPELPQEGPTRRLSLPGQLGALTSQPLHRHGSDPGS
# KCNQ1 act = potentiates or activates the human KCNQ1 potassium channel; CHO-K1 KCNQ1, thallium flux FluxOR fluorescence; active compounds read high; AID 2648; B-score at 10 µM; 310,000 tested, 0.35% active; P51787;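 active = fluorescence ratio B-score, a plate-corrected score, at least three library SD, with initial intensity B-score within 5 SD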
#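 assay system = CHO-K1 cells stably expressing KCNQ1 | medium = assay buffer, equal DMSO in all wells | timing = 37 °C overnight plating, 90-min dark dye load, 20-min compound pretreatment | measured by = kinetic FluxOR thallium fluorescence, 10-s 1-Hz baseline, 110-s post-stimulus read | measure = fluorescence change relative to baseline, converted to B score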
# KCNK9 block = human KCNK9 channel inhibition | Q9NPC2 | AID 488922 | 310,000 tested, 1.2% active | B-score at 10 µM | HEK293 KCNK9, FluxOR thallium flux fluorescence; active compounds read low;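 active = ratio B-score over 3 SD below the library mean, with starting fluorescence within 5 SD of its mean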;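 note: negative B-score means less thallium flux so channel inhibition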
# KCC2 mod = KCC2 (human) Cl- transport modulation; KCC2 cells, thallium flux FluoZin-2 fluorescence; B-score of Tl+ flux slope (higher = more flux/activation; lower = inhibition) at 10 µM; Q9H2X9; 190,000 tested, 2.2% active; AID 1456;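 active = thallium flux slope and its plate-corrected score both differing from the plate sample mean at a set confidence after two filtering rounds, in either direction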;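 note: slope of fluorescence scaled to starting intensity during 10 to 20 s after thallium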
# KCNK3 inh = human KCNK3 channel inhibition, primary screen; CHO-KCNK3 thallium flux, FluxOR fluorescence; active compounds read low; O14649; B-score at 10 µM; 340,000 tested, 0.84% active;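 active = B-score under library mean minus 4 SD, starting fluorescence ratio at most library mean plus 5 SD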;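 note: more negative B-score means stronger inhibition of thallium flux through KCNK3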
# KCNQ1 inh = inhibitors of human KCNQ1 potassium channel. P51787. CHO-K1 KCNQ1, FluxOR thallium flux fluorescence; active compounds read high. B-score at 10 µM. 310,000 tested, 1.3% active;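 active = compounds whose thallium flux B-score, printed positive for inhibition, exceeds three library SD while starting fluorescence stays within three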;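 note: channel opened by potassium depolarization with thallium stimulus after 20 min compound exposure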
# KCNK3 inh conf = human KCNK3 channel inhibition, confirmation assay. shares compounds with KCNK3 inh. CHO-KCNK3 thallium flux, FluxOR fluorescence; 0% buffer, 100% carvedilol maximal block. ratio percent of control, % at 10 µM. 2,400 tested, 99% active. AID 651638;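 active = ratio percent of control, averaged over triplicates, above buffer control mean plus 5 SD, cut at about 64% in these data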;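 note: ratio is the fluorescence rise from min to max over baseline after thallium stimulus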
# KCNK3 noninduced = counter-screen for KCNK3 inhibitors: effect in non-induced cells. thallium flux ratio (lower = more inhibition) at 10 µM. 2,400 tested, 40% active. non-induced KCNK3 parental cells, FluxOR thallium flux; active compounds read low. shares compounds with KCNK3 inh;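 active = thallium flux ratio, averaged over three wells, more than 5 SD below the buffer control mean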;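 note: host cells are CHO cells without KCNK3 induction; ratio is peak minus trough fluorescence over baseline then normalized to buffer controls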
# An asterisk follows results filed as active; i = inactive; · = no result shown.
SMILES,hERG protect,KCNQ1 act,KCNK9 block,KCC2 mod,KCNK3 inh,KCNQ1 inh,KCNK3 inh conf,KCNK3 noninduced
CN(C)CCCN=Cc1c(O)n(Cc2ccccc2)c(=O)c2ccccc12,-11,i,-7.2*,·,-11*,i,98*,i
CCOC(=O)c1sc(NC(=O)C(CC)OC(=O)C(CC(C)C)NC(=O)c2ccccc2)nc1C (stereo not drawn),-11,i,i,·,-11*,i,108*,i
O=c1[nH]c2ccc(S(=O)(=O)N3CCCCC3)cc2[nH]1,-8,i,i,-0.39,i,i,·,·
CCCC[C@@H]1C=C(C(=O)O)[C@H](c2ccc(C#N)cc2)N1S(=O)(=O)c1ccc(C)cc1,·,·,·,·,i,·,·,·
N#C/C(C(=O)N1CCCCC1)=C1/N=C(NC(=O)c2ccc(F)cc2)c2ccccc21,-11,i,i,·,i,i,·,·
O=C(/C=N/O)Nc1ccc(F)cc1,-4,i,i,·,i,i,·,·
COc1ccc(OC)c(-c2csc(NC(=O)Cc3ccc(F)cc3)n2)c1,-3,i,i,·,-11*,i,114*,i
COc1cccc(C(=O)Nc2cccc(NC(=O)c3ccccc3Cl)c2)c1,-2,i,i,·,-12*,i,96*,i
COC(CNC(=O)c1cccnc1)OC,-8,i,i,·,i,i,·,·
Cc1cc(Oc2ccc(Br)cc2)nc(SCC(=O)c2ccccc2)n1,-5,i,i,-0.14,i,i,·,·
CN(CC(=O)Nc1ccc(F)cc1)C(=O)COC(=O)CSc1ccc(F)cc1,-7,i,i,·,i,i,·,·
COc1ccc(C(=O)NCCCNC(=O)c2cc3ccccc3[nH]2)cc1OC,-2,i,i,·,i,i,·,·
COc1ccc(N(CC(=O)NCCSCc2ccco2)S(=O)(=O)c2ccccc2)cc1Cl,-3,i,i,·,-10*,i,106*,i
C/C(=N\OCc1nc2ccccc2c(=O)n1/N=C/c1cc([N+](=O)[O-])ccc1O)c1ccccc1,-31,i,i,-5,-9.1*,6*,95*,0.12*
Cc1ccc2c(CN(C)Cc3cccc(Cl)c3)cc(=O)oc2c1C,-8,i,i,·,-8.7*,i,126*,i
CC(=O)N(/N=C1/C(=O)Nc2ccccc21)c1ccccc1,-9,i,i,·,-9*,i,125*,0.12*
Cc1cc(OCc2cc(C(=O)N(C)Cc3ccccn3)no2)cc(C)c1Cl,-5,i,i,·,i,i,·,·
C(=N\N1CCN(C2c3ccccc3-c3ccccc32)CC1)/c1cccnc1,-9,i,i,-0.61,-10*,i,85*,i
COc1cccc(CN(C)C(=O)c2ccc(COc3ccc(Cl)cc3)cc2)c1OC,-14,i,i,·,-11*,i,134*,0.15*
Cc1ccc(N2CC(NS(=O)(=O)c3cccs3)CC2=O)cc1C (stereo not drawn),-9,i,i,·,i,i,·,·
CC(O)[C@H]1CNCCN1CCc1cccc(F)c1 (stereo partly drawn),-5,i,i,·,i,i,·,·
N#Cc1cn(CCCOc2ccccc2)c2ccccc12,-7,i,i,0.082,-9.5*,i,115*,0.14*
COc1ccc2c(c1)C(SCC(=O)NCCc1ccc(Cl)cc1)CC(C)(C)O2 (stereo not drawn),-13,i,i,-2.8,-9*,i,78*,i
CCOC(=O)c1ccccc1NC(=O)C(C)Oc1ccccc1 (stereo not drawn),-9,i,i,-0.51,-10*,i,78*,i
